# From PubChem
# Rows were chosen to be rich in hits. Some 4.5% of all compounds tested hit in one or more screens of this group.
# AHR activator: human AHR activation; P35869; AHR-responsive luciferase reporter cells, luminescence; AID 2796; 320,000 compounds, 2.5% hits; activation, % at 5 µM; in the data active = activation above about 47%;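 also: 0% = vehicle wells and 100% = reference agonist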
# NF-kB expr up: NF-kB expression increase, human neuronal cells; 190,000 compounds, 1.6% hits; AID 1239; fold change at 12.5 µM; NF-kB reporter expression; hits give high values; in the data active = fold change above about 3.3
# PERK inh: inhibitors of human PERK kinase; CHO PERK-DD fusion, SEAP luminescence translation reporter; 220,000 compounds, 0.17% hits; inhibition, % at 5.6 µM;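 active = inhibition above the mean inhibition of all tested compounds plus 3 SD, set separately per screening campaign, cut at about 2.9% in these data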;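 also: PERK kinase domain activated by AP20187 dimerizer at 100 nM; 0% = DMSO with dimerizer and 100% = rapamycin at 8.4 µM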
# Mdm2 ligase inh: Mdm2 E3 ligase (human) inhibition. cell-based MDM2 ubiquitination luciferase reporter, 2 h; 0 = plate control, 100 = twice control, blank-subtracted. Q00987. 210,000 compounds, 0.11% hits. signal enhancement, % at 5 µM;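 active = signal enhancement of 30% or more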;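 also: luminescence tracks abundance of the self-degrading MDM2-luciferase fusion protein; higher signal means inhibition of MDM2 E3 ligase activity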
#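 Assay system: stable mammalian line carrying autodegrading MDM2–luciferase fusion reporter; amount: 2000 cells seeded into each well; buffer or medium: DMEM; benchmarks: plate control and blank wells; signal: luciferase luminescence; timing: 2 h compound exposure at 37 °C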
# STAT1 activator: STAT1 signaling activation; NIH 3T3 STAT1-luciferase reporter, IFN-gamma, luminescence; 100% = IFN-gamma alone, no compound; AID 932; 200,000 compounds, 2.6% hits; activation (% of control), % at 5.5 µM;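 active = activation above the screen-wide mean activation plus 3 SD, cut at about 130% in these data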;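 also: raw ratio to IFN-gamma control signal so 100% means no change and 0% no light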
# APP 5'UTR act: activates APP 5'UTR luciferase reporter | SH-SY5Y APP 5'UTR luciferase reporter, luminescence; zero percent = DMSO vehicle wells | activation, % at 2 µM | 190,000 compounds, 1% hits | AID 1276;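 active = activation above a set limit, based on mean plus 3 SD of controls, cut at about 140% in these data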
# * marks the source's active call; other numbers are inactive results; · = no result shown.
SMILES,AHR activator,NF-kB expr up,PERK inh,Mdm2 ligase inh,STAT1 activator,APP 5'UTR act
Cc1c(C(=O)Nc2ccc3c(c2)OCCO3)cnn1C,-1.8,·,·,·,·,·
COc1ccc(-c2noc(-c3ccccc3Cl)n2)cc1OC,7.8,4.89*,-0.3,-13.9,143.0*,125.4
COc1ccc(NC(=O)c2cccnc2)cc1OCC(C)C,50.5*,·,·,·,·,·
COc1cc2cc(CCOC(=O)c3ccc(C#N)cc3)oc(=O)c2cc1OC,-1.0,·,·,·,·,·
COc1ccc(-c2csc(Nc3ncccc3C)n2)cc1OC,-6.9,1.03,-1.5,-5.3,141.1*,31.0
O=C(Nc1ccc2c(c1)CCC2)c1ccc(Cl)nc1,17.0,4*,1.2,-3.5,162.9*,95.6
C/C(=N\NC(=O)c1cc(C2CC2)nc2ccccc12)c1ccc(O)cc1O,9.9,·,·,·,·,·
O=C(NNC(=O)c1ccccc1-n1cccc1)c1ccc(Cl)c(Cl)c1,10.5,1.01,0.8,-11.2,109.8,7.6
CCOC(=O)c1sc(NC(=O)Nc2ccc(Cl)cc2)nc1C,8.8,1.82,1.2,-22.9,129.1*,20.9
Cc1oc2cc(O)ccc2c(=O)c1Oc1ccccc1,25.5,1.31,1.2,-20.5,99.1,-3.9
COc1cc(N/N=C/c2ccccc2O)ncn1,16.6,2.84,-0.5,3.1,108.4,-40.9
O=c1[nH]nc(Cc2ncc(C(F)(F)F)cc2Cl)c2ccccc12,2.2,·,·,·,·,·
CCOC(=O)c1c(/N=C/N(C)C)sc(/C=N/Nc2ccccc2)c1-c1ccc(Cl)cc1,92.1*,0.93,0.0,1.8,103.6,1.7
Cc1cc(C)cc(OCC(=O)OCC(=O)c2ccc3c(c2)NC(=O)CO3)c1,1.2,3.6*,1.2,-2.6,108.9,·
Cc1ccc2nc(/C(C#N)=C\c3cc(C)n(-c4cccc([N+](=O)[O-])c4)c3C)[nH]c2c1,58.5*,0.64,-0.1,7.0,91.5,5.3
C=CCSc1nc2ccccc2n1C(=O)/C=C/c1cc(OC)c(OC)c(OC)c1,3.2,0.7,-0.3,53.6*,145.0*,-57.6
CCSc1nc2c(c(=O)[nH]1)C(c1ccncc1)C(C(=O)OC(C)C)=C(C)N2 (stereo unspecified),48.5*,0.88,0.1,-18.9,102.6,5.7
CCn1c(C)cs/c1=N\S(=O)(=O)c1ccccc1,2.1,·,·,·,·,·
O=C(NC1=NCCS1)c1cc(-c2ccc(-c3ccccc3)cc2)nc2ccccc12,0.9,1.28,0.7,-3.3,135.0*,67.4
Nc1nc2c(s1)CCc1c-2cnn1-c1ccccc1,12.9,3.42*,0.5,-19.0,155.3*,138.0*
COc1ccccc1OCC(O)Cn1c(=N)n(Cc2ccccc2)c2ccccc21 (stereo unspecified),28.1,0.73,-1.5,-43.1,79.5,30.4
CCC(=O)Nc1ccc(OCc2nc3ccccc3s2)cc1,57.8*,4.16*,1.6,-6.6,134.5*,215.9*
CCc1ccc(N(C(=O)c2snc(C(N)=O)c2N)C(C(=O)NCC2CCCO2)c2ccco2)cc1 (stereo unspecified),3.7,·,·,·,·,·
O=C(Nc1nnc(Cc2ccccc2)s1)c1ccccc1,54.3*,·,·,·,·,·
O=C(Nc1ccc2nccnc2c1)c1cnccn1,19.8,1.57,1.4,-40.1,112.6,-0.2
SMILES,AHR activator,NF-kB expr up,PERK inh,Mdm2 ligase inh,STAT1 activator,APP 5'UTR act
O=C(Nc1nc2c(Cl)cccc2s1)C1CC1,54.9*,·,·,·,·,·
CCN(CC)c1ccc(/C=N/NC(=S)NCc2ccccc2)cc1,8.6,1.06,0.8,-10.0,105.6,13.9
COc1ccccc1-c1noc(-c2cc(OC)c(OC)c(OC)c2)n1,24.2,0.61,-0.6,7.1,98.3,5.2
CC(C)(C)C(=O)NC(=S)Nc1sc2c(c1C#N)CCCCC2,59.3*,1.22,0.2,9.4,104.9,6.9
O=C(Nc1ccccn1)c1sc2cccc(F)c2c1Cl,12.3,5.67*,0.8,-67.3,84.4,179.2*
O=C(Nc1ccccc1)c1ccc(-c2ccccc2)s1,-4.2,2.35,0.1,-25.7,137.0*,59.9
O=C(COC(=O)c1cccc(F)c1)Nc1ccc(Cl)cn1,1.7,·,·,·,·,·
COc1ccc(-n2c(C)cc(-c3cn4cccc(C)c4n3)c2C)cc1,10.8,0.98,-0.2,-2.0,99.8,16.5
CCN(CC)S(=O)(=O)c1cc(C(=O)Nc2ccc(Cl)cn2)ccc1C,12.7,2.75,-0.3,-13.2,135.3*,183.4*
CCc1ccc(Nc2nc(N)nc(CSc3nnnn3-c3ccccc3)n2)cc1,49.7*,0.94,-0.1,-14.6,97.5,-14.5
COc1ccc2c(c1)c1nnc(SC)nc1n2C,44.4,1.32,0.8,-9.5,124.4,11.0
CN1N=C2c3ccccc3CCC2C1c1ccc(Cl)cc1 (stereo unspecified),66.5*,·,0.9,-3.5,·,·
CCn1nnnc1SCC(=O)Nc1ccc2c(c1)OCCO2,7.9,2.35,1.5,-12.5,139.2*,44.9
C/C(=N\Nc1nc2ccccc2[nH]1)c1ccc(C)o1,76.5*,1.68,-0.3,-14.3,117.1,96.9
COc1ccccc1OCC(=O)Nc1ncc(C)s1,2.2,·,·,·,·,·
Cc1oc2cc3c(C(=O)N4CCN(c5ccccc5)CC4)c(C)oc3cc2c1C(=O)N1CCN(c2ccccc2)CC1,·,·,0.2,·,96.2,7.2
CC(NC(=O)c1ccccc1)C(c1cccs1)N1CCOCC1 (stereo unspecified),2.4,1.12,0.9,-9.8,97.8,-4.7
O=[N+]([O-])c1ccc(N/N=C/c2c[nH]c3ccccc23)cc1,1.4,2.41,-0.2,-11.3,107.9,-8.2
CC1(C)NC(=O)N(CC(=O)Nc2nc(-c3ccc(F)cc3)cs2)C1=O,6.0,0.42,0.2,-14.4,100.7,10.4
COCCNC(=O)COc1ccc(Br)cc1Cl,15.2,1.13,-0.2,-25.0,99.3,-0.2
CCn1c2ccccc2c2cc(NC(=O)c3cc(OC)cc(OC)c3)ccc21,44.8,4.05*,0.0,-11.9,96.9,-94.9
O=C(CSc1ccc2nnc(CCNC(=O)c3ccccc3)n2n1)NCc1ccc(F)cc1,9.6,·,·,·,·,·
O=C(Nc1ccc(NC(=O)C2CC2)nc1)c1ccccc1F,-8.1,·,·,·,·,·
CC1CC1c1ccc(/C=C(\C#N)C(=O)Nc2cc(Cl)ccc2Cl)o1 (stereo unspecified),60.1*,1.06,0.6,-6.2,95.2,-0.5
Cc1cccc(CN2CCc3c([nH]c4ccccc34)C2C(C)(C)C)n1 (stereo unspecified),59.8*,·,·,·,·,·
Cc1ccc(NC(=O)c2c(C(=O)Nc3ccccc3)sc3nc(C)cc(=O)n23)cc1,3.9,1.1,-0.7,0.1,102.8,7.8
Fc1ccc(-c2csc(N3CCC(c4ccccc4)C3)n2)cc1 (stereo unspecified),36.5,3.92*,0.4,1.0,147.2*,42.9
CON(C)c1nc(OCC#N)nc(N(C)C)n1,-1.0,0.97,0.6,·,107.4,-11.2
Cc1ccc2cc(CN(Cc3ccc(F)cc3)Cc3nnnn3C3CCCC3)c(=O)[nH]c2c1,0.7,0.63,-0.9,-11.3,102.5,8.2
O=C1N(CCCCN2C(=O)C3(OCCO3)c3ccccc32)c2ccccc2C12OCCO2,59.9*,0.58,-0.7,0.3,107.1,9.3
